The record followed here is PubChem BioAssay AID463079 (The Scripps Research Institute Molecular Screening Center, 2010).

Screen size: about 330,000 compounds; about 2,000 (0.61%) were called active. This is one part of a sample in which actives are shown more often than they occur. A number with no mark means an inactive call.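 The calls were made as follows: active = inhibition above that plate's mean sample inhibition plus 3 SD (cut at about 26% in these data); inactive = the rest.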

A short description of this assay: ATP-evoked calcium signal inhibitors, parental CHO, primary screen, counter-screen for OX1R antagonist project, cell-based, fluorescence, Fluo-8 calcium dye (AID 463079).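 Also: 0% = ATP-challenged DMSO wells and 100% = DMSO wells without ATP.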 Particulars: parental CHO-K1, ATP-induced calcium, Fluo-8 fluorescence; at 5.6 µM; stronger effect = higher value. A digest of the protocol:
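Material: Parental CHO cells | Reagent: ATP | Compound dosing: Single nominal dose of 5.6 µM per compound | Detection: Intracellular calcium via Fluo-8 no-wash fluorescent dye | Read-out: % inhibition of ATP-induced calcium mobilization | Benchmarks: Low control ATP plus DMSO, high control DMSO only | Replicates: Singlicate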
With `CN1CCC(N(C)Cc2cccnc2)CC1`, the inhibition is -10.6%.

Consider `c1ccc(CC2CCCCN2)cc1` (stereo not given), for which the inhibition is -2.34%.

With `CCCCCCCCCCCCn1ccc(=N)cc1`, the inhibition is 40% (active). For `CCOC(=O)c1c(C)c(C(=O)N2CCC3(CC2)OCCO3)c(C)n1CC` the value was -3.29%; for `O=C(CSC1c2ccccc2-c2ccccc21)N/N=C/c1ccccc1`, -10.8%; for `O=C1NC(=O)C(CCc2ccccn2)(Cc2cccc(Cl)c2Cl)C(=O)N1c1ccc(Br)cc1` (stereo not given), -47.9%. For `CCN(CC)C(=O)c1ccc(NC(=O)c2cc(-n3cnnc3)ccc2Cl)cc1`, the inhibition is -4.65%.

Regarding `Nc1ccc([N+](=O)[O-])cc1`, the inhibition was -2.28%.

Take `Cc1cccc(OP(=O)(Oc2cccc(C)c2)OC(c2ccccc2)C(F)(F)F)c1` (stereo not given): the inhibition was 43% (active). For `CN(C)S(=O)(=O)c1cc(C(=O)N2CCC(C(=O)O)(c3ccccc3)CC2)ccc1Cl` the value was -3.89%; for `COC(=O)N(c1ccc(OC)cc1)P1(=S)OCCC(C)O1` (stereo not given), -5.5%. On to `O=C1C2(Cl)C3(Cl)C4(Cl)C(Cl)(Cl)C5(Cl)C3(Cl)C1(Cl)C5(Cl)C24Cl` (stereo not given), for which the inhibition was 48.6% (active). For `CCN(CC)P(=O)(Oc1cccc(C)c1)N(CC)CC` the value was -16.2%. Regarding `ClC(Cl)(Cl)c1ccccc1`, the inhibition was 2.74%. Next, `CC1=C(C(=O)Nc2ccccc2)S(=O)(=O)CCO1`: -5.31%.
